We go through eleven molecules from ChEMBL document CHEMBL1146516, “Isolation and characterization of polybrominated diphenyl ethers as inhibitors of microtubule assembly from the marine sponge Phyllospongia dendyi collected at Palau” (J Nat Prod, 2004).

The structures appear in SMILES notation. Activity calls are given as the source filed them. The calls are words filed in the database; no cut-off is given here.

One assay deals with Oocyte. Kind of assay: Inhibition of 1-methyladenine-stimulated meiotic maturation in Asterina pectinifera immature oocytes assessed as germinal vesicle breakdown at 100 uM after 60 mins. In kind it is functional, cell-based. The note with it: Patiria pectinifera. The essentials:
(§1)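 Immature oocytes from wild-caught Asterina pectinifera ovaries, 100 cells/mL; DMSO-dissolved sample added, held on ice 10 min, then 1-MeAde (1.25 µM, as added) added; incubated 20 °C for 60 min; germinal vesicle state scored under inverted microscope.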

The species entered for a further assay is Sus scrofa. Kind of assay: Inhibition of pig brain microtubule assembly at 100 uM. The essentials:
(§2)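 Microtubule protein purified from fresh porcine brain by repeated polymerization/depolymerization cycles in 100 mM MES, 1 mM EGTA, 0.5 mM MgCl2, 1 mM GTP, 1 mM 2-mercaptoethanol, pH 6.5; 1.3 mg/mL protein; DMSO-dissolved sample (final DMSO <2%); assembly followed by turbidity at 400 nm, 37 °C.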

Assay [1] in a line: Inhibition of pig brain microtubule assembly. On the set-up: species or system Sus scrofa. The essentials: as §2
A short description of assay [2]: Inhibition of 1-methyladenine-stimulated meiotic maturation in Asterina pectinifera immature oocytes assessed as germinal vesicle breakdown after 60 mins. In kind it is functional, cell-based, Patiria pectinifera. The note with it: oocyte. A digest of the protocol: as §1

For the molecule `COc1cc(Br)c(Br)c(Br)c1Oc1cc(Br)cc(Br)c1OC`, the result in the assay with Oocyte and in the assay filed under Sus scrofa was inactive.

On to `COc1cc(Br)cc(Br)c1Oc1c(Br)ccc(Br)c1O`, for which the outcome in the assay with Oocyte and in the assay listed under Sus scrofa was inactive.

For orientation: IC50 means the concentration that gives 50% inhibition. As for `Oc1c(Br)cc(Br)cc1Oc1c(O)c(Br)c(Br)c(Br)c1Br`, the IC50 amounted to 29.6 µM in assay [1] and 3.6 µM in assay [2].

On to `COc1c(Br)c(Br)cc(Br)c1Oc1cc(Br)cc(Br)c1O`, for which the outcome in the assay with Oocyte and in the assay filed under Sus scrofa was inactive.

With `Oc1c(Br)cc(Br)cc1Oc1c(Br)cc(Br)c(Br)c1O`, the IC50 in assay [1] turned out to be 33.5 µM; in assay [2], 4.2 µM.

For `COc1cc(Br)c(Br)c(Br)c1Oc1cc(Br)cc(Br)c1O`, the outcome with Oocyte and in the assay listed under Sus scrofa was inactive.

In the case of `COc1c(Br)c(Br)c(Br)c(Br)c1Oc1cc(Br)cc(Br)c1O`, the result in the assay with Oocyte and in the assay filed under Sus scrofa was inactive.

Take `COc1cc(Br)cc(Br)c1Oc1cc(Br)cc(Br)c1OC`: the result in the assay with Oocyte and in the assay listed under Sus scrofa was inactive.

Turning to `Oc1cc(Br)c(Br)c(Br)c1Oc1c(Br)ccc(Br)c1O`, the IC50 was 20.9 µM in assay [1] and 4.2 µM in assay [2].

As for `COc1cc(Br)cc(Br)c1Oc1cc(Br)cc(Br)c1O`, the outcome in the assay with Oocyte and in the assay filed under Sus scrofa was inactive.

With `Oc1c(Br)cc(Br)cc1Oc1ccc(Br)cc1Br`, the result in the assay on Oocyte and in the assay listed under Sus scrofa was inactive.
